Bioassay records deposited in PubChem BioAssay by Broad Institute.
Rtt109 HAT inh – inhibitors of C. albicans Rtt109/Vps75 HAT, primary screen, biochemical, ThioGlo CoA-SH fluorescence, plate reader. purified Rtt109/Vps75, 4 h. AID 540336, 2011. hit rate 0.16% among 330,000. inhibition, % at 34.9 µM;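 active = inhibition of at least 50% in every replicate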
AF4-AF9 inh – inhibitors of AF4 peptide binding to AF9, primary screen, biochemical, AlphaScreen, biotin-AF4 peptide, FLAG-AF9, single point. inhibition, % at 10 µM. hit rate 0.47% among 350,000;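 active = every replicate reaching a set inhibition limit, whatever the replicate mean, cut at about 25% in these data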
Target sequence (P42568 whole entry, looked up): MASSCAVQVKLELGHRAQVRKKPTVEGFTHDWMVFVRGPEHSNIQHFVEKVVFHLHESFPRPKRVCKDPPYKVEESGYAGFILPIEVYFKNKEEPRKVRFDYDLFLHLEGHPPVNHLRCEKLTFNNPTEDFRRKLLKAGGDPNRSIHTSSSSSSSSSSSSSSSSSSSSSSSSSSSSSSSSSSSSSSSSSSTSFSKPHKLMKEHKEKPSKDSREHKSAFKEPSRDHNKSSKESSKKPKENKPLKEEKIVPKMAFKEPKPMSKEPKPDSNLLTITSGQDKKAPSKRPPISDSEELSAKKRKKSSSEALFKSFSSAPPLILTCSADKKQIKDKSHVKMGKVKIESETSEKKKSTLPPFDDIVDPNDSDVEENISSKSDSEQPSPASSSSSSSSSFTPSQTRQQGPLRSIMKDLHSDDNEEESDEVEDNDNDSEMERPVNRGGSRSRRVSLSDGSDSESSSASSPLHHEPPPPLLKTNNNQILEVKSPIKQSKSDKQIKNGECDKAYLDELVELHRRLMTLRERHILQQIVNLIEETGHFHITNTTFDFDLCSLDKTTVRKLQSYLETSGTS
miR122 inh – miR-122 Renilla sensor signal increase in Huh7, primary screen, miR-122 inhibitor project, cell-based, single point, plate reader; Huh7 miR-122 Renilla luciferase sensor, 48 h; neutral wells = 0, positive control = 100; activation (reporter increase), % at 12.5 µM; hit rate 0.3% among 340,000; AID 602342, 2012;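 active = mean replicate activation score at least 90 and every replicate individually at or above 90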;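 note: higher luciferase means less miR-122 activity so hits act as miR-122 inhibitors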
S100A4 inh HTS – inhibitors of S100A4-myosin IIA peptide binding, primary screen, biochemical, fluorescence polarization, TAMRA-MyoIIA peptide; Protein S100-A4 (Homo sapiens), P26447; inhibition, % at 10.7 µM; hit rate 0.14% among 360,000; AID 652163, 2013;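 active = mean inhibition of at least 70% across replicates, with every replicate also reaching that level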
Target sequence (P26447 whole entry, looked up): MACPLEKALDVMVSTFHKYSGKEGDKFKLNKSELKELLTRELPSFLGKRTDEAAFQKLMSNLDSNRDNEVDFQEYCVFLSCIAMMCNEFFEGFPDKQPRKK
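Material: S100A4 monomer protein | Medium: HEPES pH 7.2 with CaCl2, KCl, NaCl, DTT, Triton | Reagent: Labelled myosin peptide probe, 5 nM | Doses: One dose per compound | Times: 5 min incubation before reading | Benchmarks: Neutral control DMSO, positive control TFP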
ERAP1 inh – human ERAP1 aminopeptidase inhibitors, primary screen, biochemical, single point, plate reader | Endoplasmic reticulum aminopeptidase 1 (Homo sapiens), Q9NZ08 | recombinant ERAP1, Leu-AMC fluorescence, 60 min | inhibition, % at 10.7 µM | hit rate 0.15% among 340,000 | AID 652197, 2013;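 active = mean replicate inhibition of at least 30%, or all replicates individually reaching that 30% level; inactive = mean below 30% and not every replicate reaching it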
Hits are given with their value; . = inactive; ? = inconclusive; / = no result shown; [ ] = remark or other dose. A selection: hits, their analogues and other compounds. The true share with any hit is near 0.86%.

SMILES	Rtt109 HAT inh	AF4-AF9 inh	miR122 inh	S100A4 inh HTS	ERAP1 inh
CCOc1cc(/C=C2\CCCc3c2nc2ccccc2c3C(=O)O)ccc1OC	.	.	.	80.0	.
Cc1cc(S(=O)(=O)Nc2cccnc2)c(C)s1	.	/	.	/	/
CCn1c(C)c(C)c2cc(C(=O)NCCCN3CCCCCC3)ccc21	.	29.3	.	.	.
CCn1c(C)c2c([n+]1CC)CC(C)(C)CC2=O	.	.	.	.	109.4
CCN(CC)CCN1CCn2c3c(c4cc(C)ccc42)CCCC31 (stereo unspecified)	/	27.5	/	.	.
COc1ccc(NC(=O)c2ccc(F)cc2)cc1S(=O)(=O)Nc1cc(C)ccc1Br	.	/	/	/	/
O=C(Nc1cccnc1)C1CCCN(c2ncnc3c2nc2n3CCCCC2)C1 (stereo unspecified)	.	.	/	.	.
COc1cc(N=Nc2ccc3ccccc3c2)ccc1O	.	29.5	/	.	.
C[C@@H]1CN([C@@H](C)CO)C(=O)Cc2cc(NS(=O)(=O)c3cccs3)ccc2O[C@@H]1CN(C)C(=O)NC1CCCCC1	/	.	.	.	.
CN1CC[C@]23c4ccccc4N[C@H]1[C@]21CCN(C)[C@H]3Nc2ccccc21	.	.	.	.	.
CCCN1C[C@@H](C)[C@@H](OC)CN(C)C(=O)c2cc(NC(=O)CC(F)(F)F)ccc2OC[C@@H]1C	/	.	/	.	.
CN1CCN(C(=O)C[C@H]2C[C@@H]3c4cc(NC(=O)Nc5ccc(F)cc5)ccc4O[C@@H]3[C@@H](CO)O2)CC1	/	.	.	.	.
C[C@H](CO)N1C[C@H](C)[C@H](CN(C)S(=O)(=O)c2cn(C)cn2)Oc2cc(C3=CCCCC3)ccc2S1(=O)=O	/	.	.	.	.
CCOc1ccc(-c2cc(N)n(S(=O)(=O)c3ccc(OC)c(OC)c3)n2)cc1	.	44	?	.	.
O=C1NC(Cc2ccc(Cl)cc2)COCc2cnnn2CCC1c1ccccc1 (stereo unspecified)	/	.	/	89.7	.
C[C@H](CO)N1C[C@H](C)[C@@H](CN(C)C(=O)C2CCCCC2)Oc2ncc(/C=C/c3ccccc3)cc2C1=O	/	.	.	.	.
C[C@@H]1CN([C@@H](C)CO)C(=O)c2cc(NC(=O)CCCCCC(=O)Nc3ccccc3N)ccc2O[C@H]1CN(C)C(=O)Nc1ccc2c(c1)OCO2	/	.	/	119	.
CCOC(=O)c1sc2nc(C)nc(SCC(=O)N(C)C3CCS(=O)(=O)C3)c2c1C (stereo unspecified)	50.5	.	/	.	.
Cc1ccc(-n2cc(CNCCc3cscn3)c(-c3ccc(F)cc3)n2)cc1	.	.	/	.	.
C[C@H](CO)N1C[C@H](C)[C@@H](CN(C)S(=O)(=O)c2ccccc2)Oc2ncc(Br)cc2C1=O	/	.	.	.	.
CSc1nnc(-c2cc[n+](C)cc2)n1CCO	.	.	/	.	102
Cc1ccc(C(=O)CSc2ncn[nH]2)cc1	.	/	.	/	/
COc1ccc(NS(=O)(=O)c2ccc3c(c2)[C@H]2C=CC[C@H]2[C@@H](c2ccc(C(=O)O)cc2)N3)cc1	.	.	.	.	31.9
C[C@H]1CN([C@@H](C)CO)C(=O)c2cc(NC(=O)Nc3ccc(C(F)(F)F)cc3)ccc2O[C@@H]1CN(C)S(=O)(=O)c1cn(C)cn1	/	.	.	.	.
CN(C)CCN(C(=O)c1ccc2c(c1)CCCC2)c1nc2cc3c(cc2s1)OCCO3	.	37	/	.	.
SMILES	Rtt109 HAT inh	AF4-AF9 inh	miR122 inh	S100A4 inh HTS	ERAP1 inh
Cc1ccc(CNC(=O)CN2CCN(Cc3ccc(C)cc3)C2=O)cc1	.	/	.	/	/
CO[C@H]1CN(C)C(=O)c2cc(NC(=O)NC(C)C)ccc2OC[C@H](C)N(S(C)(=O)=O)C[C@H]1C	/	.	/	.	.
Cc1c(Cl)cccc1NS(=O)(=O)c1ccc2c(c1)C1C=CCC1C(c1ccc(C(=O)O)cc1)N2 (stereo unspecified)	.	/	.	/	/
Cc1ccc2nc(N(CCCN(C)C)C(=O)c3ccc4c(c3)CCCC4)sc2c1	63	/	.	/	/
CCCCNS(=O)(=O)c1ccc2nc(-c3cccnc3)cc(C(=O)NC3CCCC3)c2c1	.	.	97	.	.
CCc1c(C(=O)NCc2ccccc2Cl)[nH]c(C)c1C(C)=O	.	/	118.3	/	/
COc1cc2ccc(=O)oc2c(O[C@@H]2O[C@H](CO)[C@@H](O)[C@H](O)[C@H]2O)c1O	.	.	.	.	58.7
O=C(CNCc1cccs1)Nc1ccc(S(=O)(=O)N2CCCCC2)cc1	.	.	.	.	.
Cc1cc(-c2ccccc2)nc(=O)[nH]1	.	/	.	/	/
COc1cccc2c1Oc1ncccc1N(C(=O)CCC(=O)NCc1ccc(C)cc1)C2	.	.	.	.	.
CCOc1ccccc1N1CC(O)=C(c2nc3ccccc3s2)C1=N	.	.	100.5	.	.
C[C@@H]1CN([C@H](C)CO)S(=O)(=O)c2ccc(C#C[C@@H](C)O)cc2O[C@@H]1CN(C)C(=O)C1CC1	/	.	.	121	.
COc1ccccc1NS(=O)(=O)c1ccc(-c2cnc(C3CC3)o2)cc1	.	.	.	.	.
C[C@H](CO)N1C[C@H](C)[C@@H](CN(C)Cc2cncnc2)Oc2cc(C#CC3CCCC3)ccc2S1(=O)=O	/	.	95[16.7 µM]	.	.
COc1cc(C(=O)N=c2sccn2C)c([N+](=O)[O-])cc1OC	.	.	.	.	45
CCSc1nc2c(c(=O)[nH]1)C(c1cccnc1)C(C(=O)OC)=C(C)N2 (stereo unspecified)	.	/	.	/	/
C[N+]12CCCCC1C(COC(=O)c1ccc3c(c1)OCO3)CCC2 (stereo unspecified)	.	.	/	.	31
Clc1ccc(CNc2nc(N3CCOCC3)nc(N3CCOCC3)n2)cc1	.	/	128.8	/	/
CCOC(=O)CSc1nc2ccccc2c(=O)n1CC1CCC(C(=O)NCc2ccco2)CC1 (stereo unspecified)	.	/	137.7	.	.
COc1cccc(NC(=O)N[C@H]2C=C[C@H](CC(=O)N3CCN(C)CC3)O[C@H]2CO)c1	/	.	/	.	.
C#C[C@]1(O)CCC2C3CCC4=CC(=O)CC[C@@H]4C3CC[C@@]21C (stereo partly specified)	.	.	.	.	.
O=C(CN1CCOCC1)NCC[C@H]1CC[C@@H](NC(=O)Nc2ccc(C(F)(F)F)cc2)[C@H](CO)O1	/	.	.	.	.
C#CCOCCOCCOCCNc1nc(N2CCN(C(=O)[C@H](CC(N)=O)n3cc([C@@H](N)CC(N)=O)nn3)CC2)nc(N2CCN(C(=O)[C@H](CC(N)=O)n3cc([C@@H](N)CC(N)=O)nn3)CC2)n1	.	/	.	.	.
COC(=O)C1=C(C)Nc2nc(SCc3ccccc3)[nH]c(=O)c2C1c1cccs1 (stereo unspecified)	.	48.7	.	.	.
COCCn1c(SCC(=O)N2CCCC2)nnc1-c1ccco1	.	28.4	.	.	.
